Data published in ChEMBL document CHEMBL1909500, “Synthesis and in vitro anticancer activity of 6,7-methylenedioxy (or 5-hydroxy-6-methoxy)-2-(substituted selenophenyl)quinolin-4-one analogs” (Eur J Med Chem, 2011).
Active and inactive are the calls of the source. The calls are words filed in the database; no cut-off is given here.

Tests used:
NCI/ADR-RES = test: Anticancer activity against human NCI/ADR-RES cells after 48 hrs by MTT assay; format: functional
SF-539 = test: Anticancer activity against human SF539 cells after 48 hrs by MTT assay; format: functional; settings: SF-539, 48 h
HCC 2998 = test: Anticancer activity against human HCC2998 cells after 48 hrs by MTT assay; format: functional; settings: HCC 2998, 48 h
HL-60 [1] = test: Induction of cell cycle arrest at G2/M phase in human HL60 cells assessed as decrease in cyclin B1 expression at 0.1 to 1.0 uM after 24 hrs by Western blot analysis; format: functional, cell-based
Outline: (§1)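 HL-60 cells at 2 × 10⁵/mL were exposed to the indicated concentrations for 24 h, washed in PBS and lysed for total protein. Immunoblots used HRP-linked secondary antibodies with ECL detection. Cyclin B1, CDK1, caspase-3 (17 kDa active form) and PARP (85 kDa fragment) were quantified and normalised to β-actin.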

NCI-H23 = test: Anticancer activity against human NCI-H23 cells after 48 hrs by MTT assay; format: functional; settings: NCI-H23, 48 h
HL-60 [2] = test: Cell cycle arrest in human HL60 assessed as cell accumulation in S phase at 1 uM after 24 hrs pretreated with pan-caspase inhibitor z-VAD-fmk for 3 hrs by propidium iodide staining-based flow cytometric analysis; format: functional; design: scale not given: the % may be the effect or the level left
Outline: (§2)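 HL-60 cells were preincubated for 3 h with or without the pan-caspase inhibitor z-VAD-fmk, then co-exposed to compound at 1 μM for 24 h. Cells were washed in PBS and fixed overnight in ice-cold 70% ethanol at −20 °C. They were stained for 30 min in the dark with propidium iodide 4 μg/mL, 0.1 mg/ml RNase and 1% Triton X-100. DNA content was read on a FACScan flow cytometer.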

HL-60 [3] = test: Growth inhibition of human HL60 cells at 0.1 to 1 uM by trypan blue exclusion assay; format: functional, cell-based; settings: TDE = time-dependent effect
Outline: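 HL-60 cells were given the indicated concentrations for 24 h and 48 h. Viable cells were counted by trypan blue exclusion. Values are mean ± SD of four independent experiments.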

HL-60 [4] = test: Induction of apoptosis in human HL60 cells assessed as PARP cleavage at 0.1 to 1.0 uM after 24 hrs by Western blot analysis; format: functional, cell-based; outline: as §1
COLO 205 = test: Anticancer activity against human COLO205 cells after 48 hrs by MTT assay; format: functional; settings: COLO 205, 48 h
[5] = Anticancer activity against human Hs 578T cells after 48 hrs by MTT assay; format: functional
U-251 = test: Anticancer activity against human U251 cells after 48 hrs by MTT assay; format: functional; settings: U-251, 48 h
SNB-19 = test: Anticancer activity against human SNB19 cells after 48 hrs by MTT assay; format: functional; settings: SNB-19, 48 h
MDA-MB-435 = test: Anticancer activity against human MDA-MB-435 cells after 48 hrs by MTT assay; format: functional; settings: MDA-MB-435, 48 h
LOX IMVI = test: Anticancer activity against human LOXIMVI cells after 48 hrs by MTT assay; format: functional
IGROV-1 = test: Anticancer activity against human IGROV1 cells after 48 hrs by MTT assay; format: functional; settings: IGROV-1, 48 h
HCT-116 = test: Anticancer activity against human HCT116 cells after 48 hrs by MTT assay; format: functional; settings: HCT-116, 48 h
HL-60 [6] = test: Induction of cell cycle arrest at G2/M phase in human HL60 cells assessed as increase in cyclin B1 expression at 0.1 to 1.0 uM after 24 hrs by Western blot analysis; format: functional, cell-based; outline: as §1
HL-60 [7] = test: Cell cycle arrest in human HL60 assessed as cell accumulation in S phase at 1 uM after 24 hrs by propidium iodide staining-based flow cytometric analysis; format: functional; outline: as §2
HL-60 [8] = test: Induction of cell cycle arrest at G2/M phase in human HL60 cells assessed as decrease in CDK1 protein expression after 24 hrs by Western blot analysis; format: functional, cell-based; outline: as §1
HOP-62 = test: Anticancer activity against human HOP62 cells after 48 hrs by MTT assay; format: functional; settings: HOP-62, 48 h
UACC-62 = test: Anticancer activity against human UACC62 cells after 48 hrs by MTT assay; format: functional; settings: UACC-62, 48 h
CAKI-1 = test: Anticancer activity against human Caki1 cells after 48 hrs by MTT assay; format: functional; settings: CAKI-1, 48 h
HL-60 [9] = test: Cell cycle arrest in human HL60 assessed as cell accumulation in G2/M phase at 1 uM after 24 hrs by propidium iodide staining-based flow cytometric analysis; format: functional; outline: as §2
SNB-75 = test: Anticancer activity against human SNB75 cells after 48 hrs by MTT assay; format: functional; settings: SNB-75, 48 h
SN12C = test: Anticancer activity against human SN12C cells after 48 hrs by MTT assay; format: functional
HL-60 [10] = test: Cell cycle arrest in human HL60 assessed as cell accumulation in Sub-G1 phase at 1 uM after 24 hrs by propidium iodide staining-based flow cytometric analysis; format: functional; outline: as §2
SF-268 = test: Anticancer activity against human SF268 cells after 48 hrs by MTT assay; format: functional; settings: SF-268, 48 h
HL-60 [11] = test: Cell cycle arrest in human HL60 assessed as cell accumulation in Sub-G1 phase at 1 uM after 24 hrs pretreated with pan-caspase inhibitor z-VAD-fmk for 3 hrs by propidium iodide staining-based flow cytometric analysis; format: functional; design: scale not given: the % may be the effect or the level left; outline: as §2
HL-60 [12] = test: Cell cycle arrest in human HL60 assessed as cell accumulation in G0/G1 phase at 1 uM after 24 hrs by propidium iodide staining-based flow cytometric analysis; format: functional; outline: as §2
SK-MEL-2 = test: Anticancer activity against human SK-MEL-2 cells after 48 hrs by MTT assay; format: functional; settings: SK-MEL-2, 48 h
NCI-H322M = test: Anticancer activity against human NCI-H322M cells after 48 hrs by MTT assay; format: functional
[13] = read-out: pLC50 (the source's name) (converted)

## Cc1ccc(-c2cc(=O)c3cc4c(cc3[nH]2)OCO4)[se]1
NCI/ADR-RES
  GI50: 316 nM
NCI/ADR-RES; [13]
  CC50: > 100000 nM
NCI/ADR-RES; read-out: pTGI
  TGI: > 100000 nM
SF-539
  GI50: 245 nM
SF-539; [13]
  CC50: > 100000 nM
SF-539; read-out: pTGI (converted)
  TGI: 708 nM
HCC 2998
  GI50: 288 nM
HCC 2998; [13]
  CC50: > 100000 nM
HCC 2998; read-out: pTGI
  TGI: > 100000 nM
HL-60 [1]
  Activity: Active
NCI-H23
  GI50: 741 nM
NCI-H23; [13]
  CC50: > 100000 nM
NCI-H23; read-out: pTGI
  TGI: > 100000 nM
HL-60 [2]
  Activity: 36.2%
HL-60 [3]
  growth inhibition (GI): tde
HL-60 [4]
  Activity: Active
COLO 205
  GI50: 2630 nM
COLO 205; [13]
  CC50: > 100000 nM
COLO 205; read-out: pTGI
  TGI: > 100000 nM
[5]
  GI50: 347 nM
[5]; [13]
  CC50: > 100000 nM
[5]; read-out: pTGI
  TGI: > 100000 nM
U-251
  GI50: 339 nM
U-251; [13]
  CC50: > 100000 nM
U-251; read-out: pTGI
  TGI: > 100000 nM
SNB-19
  GI50: 389 nM
SNB-19; [13]
  CC50: > 100000 nM
SNB-19; read-out: pTGI
  TGI: > 100000 nM
MDA-MB-435
  GI50: 52.5 nM
MDA-MB-435; [13]
  CC50: > 100000 nM
MDA-MB-435; read-out: pTGI (converted)
  TGI: 427 nM
LOX IMVI
  GI50: 646 nM
LOX IMVI; [13]
  CC50: > 100000 nM
LOX IMVI; read-out: pTGI
  TGI: > 100000 nM
IGROV-1
  GI50: 145 nM
IGROV-1; [13]
  CC50: > 100000 nM
IGROV-1; read-out: pTGI (converted)
  TGI: 457 nM
HCT-116
  GI50: 288 nM
HCT-116; [13]
  CC50: > 100000 nM
HCT-116; read-out: pTGI
  TGI: > 100000 nM
HL-60 [6]
  Activity: Active
HL-60 [7]
  Activity: 41.6%
HL-60 [8]
  Activity: Dose-dependent effect
HOP-62
  GI50: 562 nM
HOP-62; [13]
  CC50: > 100000 nM
HOP-62; read-out: pTGI
  TGI: > 100000 nM
UACC-62
  GI50: 398 nM
UACC-62; [13]
  CC50: > 100000 nM
UACC-62; read-out: pTGI
  TGI: > 100000 nM
CAKI-1
  GI50: 1820 nM
CAKI-1; [13]
  CC50: > 100000 nM
CAKI-1; read-out: pTGI
  TGI: > 100000 nM
HL-60 [9]
  Activity: 44.3%
SNB-75
  GI50: 275 nM
SNB-75; [13]
  CC50: > 100000 nM
SNB-75; read-out: pTGI
  TGI: > 100000 nM
SN12C
  GI50: 603 nM
SN12C; [13]
  CC50: > 100000 nM
SN12C; read-out: pTGI
  TGI: > 100000 nM
HL-60 [10]
  Activity: 21%
SF-268
  GI50: 513 nM
SF-268; [13]
  CC50: > 100000 nM
SF-268; read-out: pTGI
  TGI: > 100000 nM
HL-60 [11]
  Activity: 10.2%
HL-60 [12]
  Activity: 14.3%
SK-MEL-2
  GI50: 110 nM
SK-MEL-2; [13]
  CC50: > 100000 nM
SK-MEL-2; read-out: pTGI (converted)
  TGI: 525 nM
NCI-H322M
  GI50: > 100000 nM
NCI-H322M; [13]
  CC50: > 100000 nM
NCI-H322M; read-out: pTGI
  TGI: > 100000 nM
